Measurements reported in ChEMBL document CHEMBL2346557 (Bioorg Med Chem, 2013).
Activity calls are given as the source filed them. The calls are words filed in the database; no cut-off is given here.

Legend:
[1] = Metabolic stability in human liver microsomes assessed as compound remaining at 2 uM measured at 1 hr; type: ADME, Microsome; details: read-out: Stability
How it was run: (§1)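 Liver microsomes (human, or male monkey, dog, rat or mouse) at 0.5 mg/mL final with 2 µM compound, 5 mM MgCl2 and 5 mM PBS. The reaction was started with 1 mM NADPH and run at 37 °C. Verapamil was the positive control; water replaced NADPH in the negative control. Read-out was percent parent remaining at 1 h.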

[2] = Metabolic stability in monkey liver microsomes assessed as compound remaining at 2 uM measured at 1 hr; type: ADME, Macaca mulatta, Microsome; details: rhesus monkey, read-out: Stability; how it was run: as §1
[3] = AUClast in CD1 mouse at 50 mg/kg, po; type: ADME, organism-based; design: time 0 - last, dose 50 mg/kg, route oral; details: plasma
How it was run: (§2)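 CD1 mice (n = 3 per compound) were dosed orally at 50 mg/kg as an aqueous emulsion in 30% Labrafil. Blood was drawn at 0, 5, 15 and 30 min and 1, 2, 4, 8 and 24 h. Bioavailability and other parameters were calculated from the plasma profiles and compared against the intravenous arm.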

Mus musculus [4] = experiment: Total unbound Cmax in CD1 mouse at 10 mg/kg, iv; type: ADME, organism-based; design: dose 10 mg/kg, route intravenous; details: in vivo
[5] = Volume of distribution at steady state in CD1 mouse at 10 mg/kg, iv; type: ADME, organism-based; design: dose 10 mg/kg, route intravenous; details: in vivo, read-out: Vdss
How it was run: (§3)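 CD1 mice (n = 3 per compound) given 10 mg/kg as a single tail-vein injection in a pH 7.0 solution of 10% ethanol plus PEG400 (some compounds also with 10% DMSO). Blood was sampled at 0, 5, 15 and 30 min and 1, 2, 4, 8 and 24 h. Parameters were derived from the plasma concentration–time profiles.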

Mus musculus [6] = experiment: Total unbound Cmax in CD1 mouse at 50 mg/kg, po; type: ADME, organism-based; design: dose 50 mg/kg, route oral; details: in vivo
Liver microsomes = experiment: Metabolic stability in rat liver microsomes at 2 uM measured at 1 hr; type: ADME, Microsome; how it was run: as §1
[7] = Terminal half life in CD1 mouse at 10 mg/kg, iv; type: ADME, organism-based; design: dose 10 mg/kg, route intravenous; details: in vivo, read-out: beta t1/2 (converted); how it was run: as §3
[8] = Metabolic stability in dog liver microsomes assessed as compound remaining at 2 uM measured at 1 hr; type: ADME, Canis lupus familiaris, Microsome; details: read-out: Stability; how it was run: as §1
[9] = Tmax in CD1 mouse at 50 mg/kg, po; type: ADME, organism-based; design: dose 50 mg/kg, route oral; details: in vivo; how it was run: as §2
Mus musculus [10] = experiment: Total unbound AUC (0 to infinity) in CD1 mouse at 50 mg/kg, po; type: ADME, organism-based; design: dose 50 mg/kg, route oral; details: in vivo
[11] = Inhibition of TNFalpha-induced NFkappaB activation in mouse C2C12 cells incubated for 24 hrs prior to TNFalpha induction measured after 24 hrs by luciferase reporter gene assay; type: cell-based
How it was run: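 C2C12 myoblasts in growth medium and myotubes in differentiating medium, each stably carrying an NF-κB response element–luciferase reporter. Cells were washed, lysed and luciferase read; TNF-α alone was set as 100%. IC50 was calculated. SD shown.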

[12] = Clearance in CD1 mouse at 10 mg/kg, iv; type: ADME, organism-based; design: dose 10 mg/kg, route intravenous; details: in vivo; how it was run: as §3
[13] = target: T1, Glucocorticoid receptor (Mus musculus) (UniProt P06537); experiment: Induction of glucocorticoid receptor nuclear translocation in mouse C2C12 cells at 1 x 10^-5 to 1.69 x 10^-10 M by chemiluminescence assay relative to control; type: cell-based
T1 sequence (whole entry): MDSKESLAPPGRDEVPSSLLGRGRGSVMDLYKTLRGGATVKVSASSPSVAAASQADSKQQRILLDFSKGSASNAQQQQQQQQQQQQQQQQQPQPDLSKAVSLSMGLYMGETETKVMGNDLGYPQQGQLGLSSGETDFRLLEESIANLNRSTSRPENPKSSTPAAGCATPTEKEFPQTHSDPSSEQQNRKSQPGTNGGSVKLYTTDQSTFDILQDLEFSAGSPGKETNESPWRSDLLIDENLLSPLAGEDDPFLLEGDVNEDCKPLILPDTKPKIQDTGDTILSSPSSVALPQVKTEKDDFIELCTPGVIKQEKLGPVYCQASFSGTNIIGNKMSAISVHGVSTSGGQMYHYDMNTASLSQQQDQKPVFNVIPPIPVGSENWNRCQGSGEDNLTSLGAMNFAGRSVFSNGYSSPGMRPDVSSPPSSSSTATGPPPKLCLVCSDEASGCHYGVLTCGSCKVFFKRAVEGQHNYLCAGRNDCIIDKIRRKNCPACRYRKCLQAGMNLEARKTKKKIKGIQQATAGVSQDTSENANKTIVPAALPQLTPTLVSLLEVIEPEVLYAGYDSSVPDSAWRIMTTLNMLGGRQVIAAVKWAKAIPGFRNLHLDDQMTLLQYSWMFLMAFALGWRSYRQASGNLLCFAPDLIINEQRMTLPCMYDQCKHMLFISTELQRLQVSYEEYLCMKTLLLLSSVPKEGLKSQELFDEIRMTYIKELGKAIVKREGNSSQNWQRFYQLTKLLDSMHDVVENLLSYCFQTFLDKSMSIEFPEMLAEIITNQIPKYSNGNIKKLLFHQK
How it was run: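 GR nuclear translocation measured by DiscoveRx in PathHunter cells using enzyme-fragment complementation. ProLink-tagged GR recruits a nuclear steroid receptor co-activator peptide fused to the enzyme acceptor, giving a chemiluminescent signal.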

[14] = target: T2, Glucocorticoid receptor (Homo sapiens) (UniProt P04150); experiment: Transactivation of glucocorticoid receptor in HEK293 cells co-transfected with GRE assessed as induction of GRE-dependent gene expression at 100 ug/ml after 6 hrs by luciferase reporter gene assay; type: cell-based
T2 sequence (whole entry): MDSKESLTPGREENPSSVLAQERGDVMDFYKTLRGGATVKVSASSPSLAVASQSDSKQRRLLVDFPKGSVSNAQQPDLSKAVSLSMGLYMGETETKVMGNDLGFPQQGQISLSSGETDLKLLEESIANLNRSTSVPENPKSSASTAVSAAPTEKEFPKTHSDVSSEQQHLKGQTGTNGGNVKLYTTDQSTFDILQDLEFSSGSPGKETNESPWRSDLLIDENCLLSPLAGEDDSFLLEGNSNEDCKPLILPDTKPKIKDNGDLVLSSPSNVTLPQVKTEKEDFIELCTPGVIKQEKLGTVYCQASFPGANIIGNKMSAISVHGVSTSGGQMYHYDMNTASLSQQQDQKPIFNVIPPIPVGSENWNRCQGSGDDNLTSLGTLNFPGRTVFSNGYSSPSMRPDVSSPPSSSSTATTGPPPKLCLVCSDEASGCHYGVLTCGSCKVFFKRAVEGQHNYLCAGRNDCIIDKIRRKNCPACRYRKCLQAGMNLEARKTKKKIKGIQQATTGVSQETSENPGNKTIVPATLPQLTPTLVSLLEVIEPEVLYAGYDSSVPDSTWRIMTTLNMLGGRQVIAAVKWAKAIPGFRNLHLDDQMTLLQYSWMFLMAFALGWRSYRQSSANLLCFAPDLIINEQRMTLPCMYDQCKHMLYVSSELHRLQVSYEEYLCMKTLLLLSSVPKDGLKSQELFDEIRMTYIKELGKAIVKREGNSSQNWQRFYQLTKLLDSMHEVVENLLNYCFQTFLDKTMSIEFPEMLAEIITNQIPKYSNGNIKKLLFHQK
How it was run: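 HEK-293 cells stably transfected with a GRE-driven luciferase reporter were exposed to drug at 0.01–100 μg/ml for 6 h. Cells were washed with PBS and lysed, and luciferase activity was measured by luminometer.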

C2C12 = experiment: Cytotoxicity against mouse C2C12 cells assessed as cell viability at 0.01 to 100 ug/mL after 24 hrs by MTT assay; type: cell-based; details: c2c12, 24 h
How it was run: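 MTT viability run on C2C12 cells grown and treated alongside the NF-κB reporter plates, with drug at 0.01–100 µg/ml and DMSO vehicle. Viability is expressed as percent of untreated cells. A one-way repeated-measures ANOVA tested for a concentration effect.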

[15] = Tmax in CD1 mouse at 10 mg/kg, iv; type: ADME, organism-based; design: dose 10 mg/kg, route intravenous; details: in vivo; how it was run: as §3
Mus musculus [16] = experiment: Oral bioavailability in CD1 mouse at 50 mg/kg; type: ADME, organism-based; details: in vivo; how it was run: as §2
[17] = AUClast in CD1 mouse at 10 mg/kg, iv; type: ADME, organism-based; design: time 0 - last, dose 10 mg/kg, route intravenous; details: plasma; how it was run: as §3
[18] = Metabolic stability in mouse liver microsomes assessed as compound remaining at 2 uM measured at 1 hr; type: ADME, Microsome; details: read-out: Stability; how it was run: as §1
[19] = Mean residence time in CD1 mouse at 10 mg/kg, iv; type: ADME, organism-based; design: dose 10 mg/kg, route intravenous; details: in vivo; how it was run: as §3
[20] = Terminal half life in CD1 mouse at 50 mg/kg, po; type: ADME, organism-based; design: dose 50 mg/kg, route oral; details: in vivo, read-out: beta t1/2 (converted); how it was run: as §2
Mus musculus [21] = experiment: Total unbound AUC (0 to infinity) in CD1 mouse at 10 mg/kg, iv; type: ADME, organism-based; design: dose 10 mg/kg, route intravenous; details: in vivo

Compound	EC50 [11]	Activity [13]	Activity (C2C12)	also measured
C[C@@H]1C[C@H]2[C@@H]3CCC4=CC(=O)C=C[C@]4(C)C3=CC[C@]2(C)[C@H]1C(=O)CO	56.4 nM	54.2%	Non-toxic	remaining at 1 h, 2 µM [1]: ≥ 80%; remaining at 1 h, 2 µM [2]: ≥ 80%; AUC(0-t) [3]: 22000 ng·h/mL; fCmax (Mus musculus [4]): 8637 ng/mL; Vd [5]: 0.874 L/kg; fCmax (Mus musculus [6]): 10203 ng/mL; Stability (Liver microsomes): Unstable; half-life [7]: 40 min; remaining at 1 h, 2 µM [8]: ≥ 80%; Tmax [9]: 60 min; fAUC (Mus musculus [10]): 22031 ng·h/mL; clearance [12]: 48.2 mL/min/kg; Activity [14]: inactive; Tmax [15]: 5 min; F (Mus musculus [16]): 128%; AUC(0-t) [17]: 3450 ng·h/mL; remaining at 1 h, 2 µM [18]: 34%; MRT [19]: 17.3 min; half-life [20]: 39.5 min; fAUC (Mus musculus [21]): 3457 ng·h/mL
CCCC[C@@H]1C[C@H]2[C@@H]3CCC4=CC(=O)C=C[C@]4(C)C3=CC[C@]2(C)[C@H]1C(=O)CO	> 10000 nM	6.9%	Toxic	–
C[C@@H]1C[C@H]2[C@@H]3CCC4=CC(=O)CC[C@]4(C)C3=CC[C@]2(C)[C@H]1C(=O)CN1CCCC1	–	19.9%	Non-toxic	–
C[C@]12C=CC(=O)C=C1CC[C@@H]1C2=CC[C@]2(C)C(C(=O)CO)=CC[C@@H]12	495 nM	16.7%	–	–
C[C@]12C=CC(=O)C=C1CC[C@@H]1C2=CC[C@@]2(C)[C@H]1CC[C@]2(O)C(=O)CO	129 nM	57.6%	–	–
C[C@H]1C[C@H]2[C@@H]3CCC4=CC(=O)C=C[C@]4(C)C3=CC[C@]2(C)[C@@]1(O)C(=O)CO	–	44.5%	Non-toxic	–
CC[C@@H]1C[C@H]2[C@@H]3CCC4=CC(=O)C=C[C@]4(C)C3=CC[C@]2(C)[C@H]1C(=O)CO	89.5 nM	27%	Toxic	–
CC(=O)OCC(=O)[C@H]1[C@H](C)C[C@H]2[C@@H]3CCC4=CC(=O)C=C[C@]4(C)C3=CC[C@@]21C	54.1 nM	48.8%	Non-toxic	Activity [14]: inactive
C[C@]12CCC(=O)C=C1CC[C@@H]1C2=CC[C@@]2(C)[C@H]1CC[C@]2(O)C(=O)CN1CCOCC1	1740 nM	28.7%	–	–
C[C@]12CCC(=O)C=C1CC[C@@H]1C2=CC[C@@]2(C)[C@H]1CC[C@]2(O)C(=O)CO	62.9 nM	49.2%	–	–
CN1CCN(CC(=O)[C@@]2(O)CC[C@H]3[C@@H]4CCC5=CC(=O)CC[C@]5(C)C4=CC[C@@]32C)CC1	5780 nM	23.5%	–	–
CC(=O)OCC(=O)C1=CC[C@H]2[C@@H]3CCC4=CC(=O)C=C[C@]4(C)C3=CC[C@]12C	–	15.3%	–	–
C[C@@H]1C[C@H]2[C@@H]3CCC4=CC(=O)CC[C@]4(C)C3=CC[C@]2(C)[C@H]1C(=O)CN1CCOCC1	5240 nM	22.7%	Non-toxic	–
CCCN(CCC)CC(=O)[C@@]1(O)CC[C@H]2[C@@H]3CCC4=CC(=O)CC[C@]4(C)C3=CC[C@@]21C	–	21.8%	–	–
CCCC[C@@H]1C[C@H]2[C@@H]3CCC4=CC(=O)CC[C@]4(C)C3=CC[C@]2(C)[C@H]1C(=O)CO	> 10000 nM	8.5%	Toxic	–
C[C@]12CCC(=O)C=C1CC[C@@H]1C2=CC[C@@]2(C)[C@H]1CC[C@]2(O)C(=O)CN1CCCC1	1850 nM	24.7%	–	–
C[C@@H]1C[C@H]2[C@@H]3CCC4=CC(=O)CC[C@]4(C)C3=CC[C@]2(C)[C@H]1C(=O)CN1CCN(C)CC1	> 10000 nM	14.7%	Non-toxic	–
CC(=O)OCC(=O)[C@@]1(O)CC[C@H]2[C@@H]3CCC4=CC(=O)CC[C@]4(C)C3=CC[C@@]21C	–	51.5%	–	Activity [14]: inactive
CCCN(CCC)CC(=O)[C@H]1[C@H](C)C[C@H]2[C@@H]3CCC4=CC(=O)CC[C@]4(C)C3=CC[C@@]21C	723 nM	37.7%	Non-toxic	–
